Most compounds without a hit are left out; they make up all but 2.1% or so of the library.
TLR4-MyD88 BLA = blocks binding of human TLR4 to MyD88; O00206+Q99836; HeLa CL3-4 TLR4/MyD88 BLA complementation, FRET ratio; inhibition, % at 8.4 µM; 200,000 compounds, 0.18% hits; AID 861; in the data active = inhibition above about 25%;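 note: 0% = vehicle and 100% = reference inhibitor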
MC4R barr agon = human MC4R agonism via beta-arrestin | P32245 | U2OS MC4R beta-arrestin complementation, luminescence; percent of melanotan II response, DMSO zero | activation, % at 8.9 µM | 360,000 compounds, 0.98% hits | AID 540308;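 active = activation above a per-plate cutoff, the mean activation of sample wells on that plate plus 3 SD, cut at about 8% in these data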
MIN6 prolif = MIN6 beta-cell proliferation induction; proliferation, % at 10 µM; 330,000 compounds, 0.29% hits; MIN6 cells proliferation, ATPlite luminescence, 48 h; cells starved in 0.2% serum; 100% = growth in 10% serum;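 active = compounds whose signal lies at least 3.5 SD above the mean of all wells on their plate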;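 note: 0% = DMSO-treated cells in low-serum medium and 100% = 10% serum control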
NOD2-RIPK2 inh = NOD2-RIPK2 protein interaction inhibition | O43353 | inhibition, % at 4.98 µM | AID 624267 | CHO BLA complementation NOD2-RIPK2, CCF4 ratio | 360,000 compounds, 0.38% hits; in the data active = inhibition above about 21%;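 note: 0% = vehicle only and 100% = reference blocker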
MC4R antagonist = human MC4R antagonism in cAMP assay. 360,000 compounds, 0.48% hits. MC4R-expressing cells, MTII-stimulated cAMP, LANCE TR-FRET. inhibition, % at 6.5 µM;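 active = inhibition above its plate's cutoff, the mean of tested wells on that plate plus 3 SD, cut at about 29% in these data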;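 note: 0% = Melanotan II alone and 100% = Melanotan II plus saturating MCL0020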
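system = U2OS cells with stable human MC4R expression | also added = Melanotan II challenge after compound preincubation | dosing = one concentration, 6.5 µM nominal | incubation = compound 30 min, challenge 1 h, detection 1 h | measured by = TR-FRET with Eu-cAMP and labeled anti-cAMP, 671 nm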
TLR9-MyD88 inh = inhibitors of human TLR9-MyD88 binding | Q9NR96+Q99836 | CHO BLA complementation TLR9-MyD88, CCF4 FRET ratio | inhibition, % at 4.98 µM | 340,000 compounds, 0.21% hits | AID 504734;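 active = inhibition above the mean over all tested compounds plus 3 SD, cut at about 21% in these data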;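 note: 0% = DMSO only wells and 100% = clavulanate BLA inhibitor control wells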
cAMP nonselect = nonselective cAMP signaling inhibitor, MC4R antagonist counter-screen; shares compounds with MC4R antagonist; parental U2OS, forskolin cAMP, LANCE TR-FRET; inhibition, % at 6.5 µM; 1,600 compounds, 26% hits; AID 602193;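 active = mean inhibition over triplicates above the low-control well mean plus 3 SD, set per campaign, cut at about 13% in these data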;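 note: signal is single emission at 671 nm which falls as cellular cAMP rises; 0% = forskolin-stimulated wells and 100% = buffer without forskolin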
MC4R cAMP antag = human MC4R cAMP antagonism confirmation. inhibition, % at 6.5 µM. MC4R-expressing cells, MTII-stimulated cAMP, TR-FRET. shares compounds with MC4R antagonist. 1,600 compounds, 27% hits. AID 602195; in the data active = inhibition above about 29%;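 note: 0% = agonist stimulated wells alone and 100% = agonist stimulated wells plus saturating reference antagonist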
Numbers without * were called inactive; . = no result given; + = active, no number.

SMILES	TLR4-MyD88 BLA	MC4R barr agon	MIN6 prolif	NOD2-RIPK2 inh	MC4R antagonist	TLR9-MyD88 inh	cAMP nonselect	MC4R cAMP antag
COC(=O)COc1ccc(S(=O)(=O)N2CCc3ccccc3C2)cc1	0	0	-4	-4	29*	9	14*	25
Cc1ccc(C)c(CNC(=O)Nc2ccccc2)c1	.	0	-2	-2	1	-12	.	.
CCn1c(SCC(=O)c2ccc(O)c(O)c2)nnc1-c1ccc(C)cc1	0	-2	-1	2	2	-2	.	.
COc1ccc(NC(=O)NCc2ccco2)c(OC)c1	0	-1	-3	-4	33*	-6	2	2
O=C(Nc1ccccc1N1CCCC1)c1ccccc1Cl	.	1	-3	-4	-3	12	.	.
CCOc1ccc2nc(NC(=O)CSc3nc(-c4ccccc4)c(C#N)c(=O)[nH]3)sc2c1	-6	0	-2	5	31*	-1	8	18
CCOc1ccc2nc(NC(=O)C3CCCN(S(=O)(=O)c4cccc5nonc45)C3)sc2c1 (centres undefined)	15	1	-2	-15	33*	-9	4	22
Cc1cc(C)c(S(=O)(=O)NCC(=O)NCc2ccccn2)c(C)c1	5	-3	-2	-5	30*	7	0	-2
O=C(NCc1ccccc1)C(c1ccc(-c2ccccc2)cc1)N1CCN(C(=O)C2CCCO2)CC1 (centres undefined)	.	.	.	3	.	.	.	.
CC1(C)Cc2c(sc3[nH]c(=S)n(Cc4ccco4)c(=O)c23)CO1	-16	0	-4	1	34*	3	7	17
CC(=O)Oc1ccc(CN2C(=O)C(CCc3ccccc3)ON=C2c2cnccn2)cc1 (centres undefined)	.	0	.	-2	29*	.	6	13
CCCC1=NN2C(=N)/C(=C\c3cc(C)n(-c4cc(C)cc(C)c4)c3C)C(=O)N=C2S1	8	2	0	-9	30*	-20	-1	-20
COc1ccccc1-c1cc2nc(-c3ccccc3)cc(N3CCN(C(=O)c4ccco4)CC3)n2n1	.	2	.	7	29*	-11	-1	11
CCOC(=O)C1=C(O)/C(=C/c2ccc(OCC(=O)O)c(OCC)c2)SC1=Nc1ccc(C)cc1	-7	0	-1	6	29*	4	-6	-2
O=C(NCc1cccnc1)C(=O)Nc1nc2ccccc2s1	-8	-1	0	-2	30*	-6	-4	-19
CC(C)NC(=O)N1Cc2cc(C(=O)NC3CCCCC3)nc(-c3cccc(-c4cccnc4)c3)c2[C@@H]1CCO	.	.	.	-6	.	.	.	.
COc1ccc(C(=O)N2CCOC2CNC(=O)C(=O)NCCc2ccccc2OC)cc1 (centres undefined)	.	-2	-2	-3	-2	8	.	.
CCOc1ccc(Br)cc1C1=NN(C(C)=O)C(c2ccc([N+](=O)[O-])s2)O1 (centres undefined)	.	-3	-7	-2	-9	6	.	.
O=C(Nc1nnc(CCc2ccccc2)s1)c1ccc(F)cc1	.	0	-1	7	-1	-5	.	.
COCCNC(=S)N1CCc2cc(OC)c(OC)cc2C1COc1cc(C)cc(C)c1 (centres undefined)	2	1	0	3	29*	-6	-5	12
COCCNc1nnc(SC(C)C(=O)Nc2c(C)n(C)n(-c3ccccc3)c2=O)s1 (centres undefined)	.	-3	0	-1	-3	0	.	.
O=c1sc(N2CCN(c3ccc(F)cc3)CC2)nc2ccsc12	0	6	5	9	+	3	-3	2
CCN(CC(=O)Nc1ccc(NC(C)=O)cc1)C(=O)/C=C/c1ccc([N+](=O)[O-])cc1	.	-2	-2	-6	6	6	.	.
COc1ccc(Cl)cc1NC(=O)c1cc(-c2ccccc2O)n[nH]1	-2	0	1	2	2	-8	.	.
O=C(Oc1cccc(C(=S)N2CCOCC2)c1)c1ccc([N+](=O)[O-])cc1[N+](=O)[O-]	.	-1	2	0	37*	-7	6	29*
SMILES	TLR4-MyD88 BLA	MC4R barr agon	MIN6 prolif	NOD2-RIPK2 inh	MC4R antagonist	TLR9-MyD88 inh	cAMP nonselect	MC4R cAMP antag
COC(=O)c1nn(-c2ccc(OC)cc2)c(=O)cc1O	-9	0	3	1	-5	6	.	.
CCOC(=O)C1=CCN(S(=O)(=O)c2ccc(Cl)cc2)C1c1cccc(C)c1 (centres undefined)	.	.	.	-5	.	.	.	.
COC(=O)c1ccc(N2NC(=O)/C(=C/c3cc(OC)c(OC)c(OC)c3)C2=O)cc1	.	-2	5	-3	36*	-9	1	-3
CN(C)C(CNC(=O)c1ccc(NS(=O)(=O)c2cccc([N+](=O)[O-])c2)cc1)c1ccco1 (centres undefined)	.	-3	0	-10	5	13	.	.
O=C(NC1CCCCNC1=O)c1ccco1 (centres undefined)	.	0	1	7	1	4	.	.
COc1ccc(OCC(=O)Nc2ccc3oc(-c4ccncc4)nc3c2)cc1	2	-1	-2	-3	-1	-6	.	.
Cn1c(CCNC(=O)c2cccs2)nnc1SCC(=O)Nc1nc(-c2ccccc2)cs1	2	-2	3	7	-1	-3	.	.
CCCCn1c(=O)[nH]c(=O)c2c1nc(-c1ccc(C#N)cc1)n2C1CCCC1	-2	0	-3	6	29*	2	3	8
COc1ccc(C(=O)/C=C/C(=O)N(CC(=O)NC2CCCCC2)Cc2ccccc2)c(O)c1	19	-2	.	7	40*	-2	5	11
Brc1ccc(-c2nnc3sc(CNC4CCCC4)cn23)cc1	-4	0	-1	-2	32*	2	17*	33*
COc1cccc(Nc2nc(-c3sc(NC(=O)c4ccco4)nc3C)cs2)c1	-13	-1	-8	-20	35*	0	10	20
CCCCNC(=O)C(C1CCCCC1)N(CCN(C)C)C(=O)CCCN1C(=O)NC(c2ccc(-c3ccccc3)cc2)C(C(=O)OCc2ccccc2)=C1C (centres undefined)	.	.	.	.	.	-4	.	.
COCCCNC(=O)/C=C1\Sc2ccccc2N(Cc2ccccc2F)C1=O	22	0	-6	5	44*	-3	46*	34*
O=C(NCc1ccccn1)c1c(-c2ccccc2)sc2ccccc12	.	-1	-1	2	-4	-5	.	.

Screening data deposited in PubChem by several laboratories.
